Data on 35 molecules can be found in ChEMBL document CHEMBL1147823, “Conformationally constrained analogues of diacylglycerol. 26. Exploring the chemical space surrounding the C1 domain of protein kinase C with DAG-lactones containing aryl groups at the sn-1 and sn-2 positions” (J Med Chem, 2006).

The target in assay [1] is Protein kinase C alpha type (Homo sapiens, UniProt P17252). In words: Displacement of [20-3H]PDBU from recombinant PKCalpha in presence of phosphatidylserine. The method, boiled down: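 Competition binding with recombinant single-isozyme PKC-α as the target enzyme. Each ligand's ability to displace bound [20-³H]phorbol 12,13-dibutyrate was measured in the presence of phosphatidylserine. Ki values were derived from the competition, and both E- and Z-isomers were assayed.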

The target in assay [2] is T1, Protein kinase C delta type (Homo sapiens, UniProt Q05655). In words: Binding affinity to PKCdeltaC1b in presence of phospholipid.
Target sequence in this assay (Q05655 whole entry): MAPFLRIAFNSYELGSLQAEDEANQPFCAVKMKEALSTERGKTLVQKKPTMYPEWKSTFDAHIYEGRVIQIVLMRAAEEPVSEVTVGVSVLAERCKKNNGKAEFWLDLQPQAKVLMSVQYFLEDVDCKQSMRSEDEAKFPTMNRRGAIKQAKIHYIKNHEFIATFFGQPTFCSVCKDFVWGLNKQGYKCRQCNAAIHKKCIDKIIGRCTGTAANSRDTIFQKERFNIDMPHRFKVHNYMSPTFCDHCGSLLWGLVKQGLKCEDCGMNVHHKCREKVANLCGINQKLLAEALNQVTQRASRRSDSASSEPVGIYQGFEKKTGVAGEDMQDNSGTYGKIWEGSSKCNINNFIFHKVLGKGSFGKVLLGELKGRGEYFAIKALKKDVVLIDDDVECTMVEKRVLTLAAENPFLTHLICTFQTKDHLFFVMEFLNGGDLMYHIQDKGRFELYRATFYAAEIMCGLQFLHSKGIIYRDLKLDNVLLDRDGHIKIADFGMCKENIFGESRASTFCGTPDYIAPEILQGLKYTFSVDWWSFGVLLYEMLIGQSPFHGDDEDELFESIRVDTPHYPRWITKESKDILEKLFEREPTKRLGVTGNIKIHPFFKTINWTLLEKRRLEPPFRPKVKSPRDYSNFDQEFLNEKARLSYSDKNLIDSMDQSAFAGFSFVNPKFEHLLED
Assay [3] has as its target T1, Protein kinase C delta type. In words: Binding affinity to PKCdeltaC1b in absence of phospholipid.
Target sequence in this assay (Q05655 whole entry): as above
Assay [4] shares this target. As to the kind of experiment: Ratio of binding affinity to PKCdeltaC1b in presence to absence of phospholipid.
Target sequence in this assay (Q05655 whole entry, looked up): as the sequence (Q05655 whole entry) above

On to `CC(C)C(CC(=O)OCC1(CO)C/C(=C\c2ccccc2O)C(=O)O1)C(C)C` (stereo unspecified), for which, in assay [1], the Ki turned out to be 22 nM.
For `CC(C)C(C/C=C1/CC(CO)(COC(=O)C2CCCCC2)OC1=O)C(C)C` (stereo unspecified), the Ki in assay [1] turned out to be 8 nM.
As to `CCCCCCCC/C=C1\CC(CO)(COC(=O)Cc2ccccc2)OC1=O` (stereo unspecified), the Ki in assay [1] was found to be 44 nM.
Regarding `CC(C)C(C/C=C1\CC(CO)(COC(=O)c2ccccc2O)OC1=O)C(C)C` (stereo unspecified), the Ki in assay [1] was found to be 67 nM.
Regarding `CC(C)C(CC(=O)OCC1(CO)C/C(=C\c2ccc(O)cc2)C(=O)O1)C(C)C` (stereo unspecified), the Ki was 19 nM in assay [1], 1.4 nM in assay [2] and 170 nM in assay [3]. Also, in assay [4], the Ratio Ki worked out at 121.
For the molecule `COc1ccccc1/C=C1\CC(CO)(COC(=O)CC(C(C)C)C(C)C)OC1=O` (stereo unspecified), the Ki in assay [1] was determined as 16 nM.
Take `CC(C)C(C/C=C1\CC(CO)(COC(=O)c2ccccc2)OC1=O)C(C)C` (stereo unspecified): the Ki in assay [1] was 28 nM.
Consider `CCCCCCCCC/C=C1/CC(CO)(COC(=O)C2CCCCC2)OC1=O` (stereo unspecified), for which the Ki in assay [1] turned out to be 5 nM.
Consider `CC(C)C(CC(=O)OCC1(CO)C/C(=C\Cc2ccccc2)C(=O)O1)C(C)C` (stereo unspecified), for which, in assay [1], the Ki came out at 14 nM.
As for `CCCCCCC/C=C1/CC(CO)(COC(=O)CCc2ccccc2)OC1=O` (stereo unspecified), the Ki in assay [1] was determined as 14 nM.
Turning to `CCCCCCCCC/C=C1\CC(CO)(COC(=O)c2ccccc2)OC1=O` (stereo unspecified), in assay [1], the Ki was 14 nM.
The same measure, in the same setting: to `CCCCCC/C=C1\CC(CO)(COC(=O)CCCc2ccccc2)OC1=O` (stereo unspecified) belongs 27 nM; to `COc1ccc(/C=C2\CC(CO)(COC(=O)CC(C(C)C)C(C)C)OC2=O)cc1` (stereo unspecified), 7 nM.
Consider `COc1ccc(C(=O)OCC2(CO)C/C(=C\CC(C(C)C)C(C)C)C(=O)O2)cc1` (stereo unspecified), for which, in assay [1], the Ki was 36 nM.
`CC(C)C(C/C=C1\CC(CO)(COC(=O)c2cccc(O)c2)OC1=O)C(C)C` (stereo unspecified): the Ki in assay [1] stood at 670 nM.
As to `CC(C)C(C/C=C1\CC(CO)(COC(=O)C2CCCCC2)OC1=O)C(C)C` (stereo unspecified), the Ki in assay [1] was determined as 10 nM.
Same read-out and setting: to `CCCCCCCCC/C=C1\CC(CO)(COC(=O)C2CCCCC2)OC1=O` (stereo unspecified) belongs 9 nM; to `CC(C)C(C/C=C1/CC(CO)(COC(=O)c2ccccc2O)OC1=O)C(C)C` (stereo unspecified), 30 nM.
Regarding `CCCCCCCC/C=C1/CC(CO)(COC(=O)Cc2ccccc2)OC1=O` (stereo unspecified), in assay [1], the Ki was determined as 45 nM.
Turning to `COc1cccc(C(=O)OCC2(CO)C/C(=C\CC(C(C)C)C(C)C)C(=O)O2)c1` (stereo unspecified), in assay [1], the Ki was found to be 39 nM.
Consider `COc1cccc(C(=O)OCC2(CO)C/C(=C/CC(C(C)C)C(C)C)C(=O)O2)c1` (stereo unspecified), for which, in assay [1], the inhibition constant (Ki) is 24 nM.
With `CCCCCCC/C=C1\CC(CO)(COC(=O)CCc2ccccc2)OC1=O` (stereo unspecified), in assay [1], the Ki worked out at 18 nM.
As to `CCCCCC/C=C1/CC(CO)(COC(=O)CCCc2ccccc2)OC1=O` (stereo unspecified), the Ki in assay [1] came to 17 nM.
`COc1ccccc1C(=O)OCC1(CO)C/C(=C\CC(C(C)C)C(C)C)C(=O)O1` (stereo unspecified): in assay [1], the inhibition constant (Ki) was 73 nM.
As to `CC(C)C(CC(=O)OCC1(CO)C/C(=C\c2ccccc2)C(=O)O1)C(C)C` (stereo unspecified), the Ki in assay [1] came out at 12 nM.
Still for that read-out and setting: to `COc1ccc(C(=O)OCC2(CO)C/C(=C/CC(C(C)C)C(C)C)C(=O)O2)cc1` (stereo unspecified) belongs 18 nM; to `COc1ccccc1C(=O)OCC1(CO)C/C(=C/CC(C(C)C)C(C)C)C(=O)O1` (stereo unspecified), 23 nM.
Turning to `CC(C)C(C/C=C1\CC(CO)(COC(=O)c2ccc(O)cc2)OC1=O)C(C)C` (stereo unspecified), the Ki in assay [1] came to 2400 nM; in assay [2], 980 nM; in assay [3], 16900 nM. For the same molecule, in assay [4], the Ratio Ki was found to be 17.
In the case of `CCCCCCCCC/C=C1/CC(CO)(COC(=O)c2ccccc2)OC1=O` (stereo unspecified), in assay [1], the Ki is 9 nM.
`CC(C)C(C/C=C1/CC(CO)(COC(=O)c2ccccc2)OC1=O)C(C)C` (stereo unspecified): the Ki in assay [1] was 16 nM.
In the case of `COc1cccc(/C=C2\CC(CO)(COC(=O)CC(C(C)C)C(C)C)OC2=O)c1` (stereo unspecified), the Ki in assay [1] was found to be 12 nM.
Still for that read-out and setting: with `CC(C)C(C/C=C1/CC(CO)(COC(=O)c2ccc(O)cc2)OC1=O)C(C)C` (stereo unspecified) the figure was 983 nM; with `CC(C)C(C/C=C1/CC(CO)(COC(=O)c2cccc(O)c2)OC1=O)C(C)C` (stereo unspecified), 406 nM.
On to `CC(C)C(CC(=O)OCC1(CO)C/C(=C\c2cccc(O)c2)C(=O)O1)C(C)C` (stereo unspecified), for which, in assay [1], the Ki worked out at 17 nM.
The same measure, in the same setting: to `CC(C)C(CC(=O)OCC1(CO)C/C(=C\CCc2ccccc2)C(=O)O1)C(C)C` (stereo unspecified) belongs 9 nM.
